Test results as given in article PMC11588046 (Proceedings of the National Academy of Sciences of the …, 2024).
Numbering of substitutions follows the chain as printed. In brackets after ≈: the same amount, converted by molar mass. Read-outs that look alike come from different tables or passages of the source.

Experiments:
WT fibroblasts (GM01652) = experiment: pSMAD1/5 Western blot in primary WT fibroblasts; type: cell-based, human; conditions: 5 ng/mL BMP2, inhibitor 1, 5 or 25 µM (LDN 1 µM)
[1] = test system: FOP fibroblasts (GM00513); experiment: pSMAD Western blot in primary FOP fibroblasts; type: cell-based, human; conditions: FOP cells; for BMP2-induced pSMAD1/5 activation: 5 ng/mL BMP2, inhibitor 1, 5 or 25 µM (LDN 1 µM); for activin A-induced phosphorylation of SMAD1/5: 200 ng/mL activin A, inhibitor 1, 5 or 25 µM (LDN 1 µM)
How it was run: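 Primary fibroblasts from a patient with FOP (GM00513) were pretreated for 30 min with test compound (1, 5 or 25 µM) or a reference inhibitor (1 µM). Cells then received vehicle (DMSO), 200 ng/mL activin A or 5 ng/mL BMP2 for 45 min, with inhibitor present. Lysates were Western blotted for pSMAD1/5, total SMAD1, total SMAD5 and GAPDH (loading control). For activin A, pSMAD2/3 was also blotted.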

[2] = Metabolic stability in human liver microsomes; type: in vitro ADME
Dynamic solubility assay = type: physicochemical
WT ALK2 = target: T1, WT ALK2 (Homo sapiens, UniProt Q04771); type: cell-based; conditions: read-out: ALK2 IC50; NanoBRET, HEK293 cells
T1 sequence (Q04771 21-509): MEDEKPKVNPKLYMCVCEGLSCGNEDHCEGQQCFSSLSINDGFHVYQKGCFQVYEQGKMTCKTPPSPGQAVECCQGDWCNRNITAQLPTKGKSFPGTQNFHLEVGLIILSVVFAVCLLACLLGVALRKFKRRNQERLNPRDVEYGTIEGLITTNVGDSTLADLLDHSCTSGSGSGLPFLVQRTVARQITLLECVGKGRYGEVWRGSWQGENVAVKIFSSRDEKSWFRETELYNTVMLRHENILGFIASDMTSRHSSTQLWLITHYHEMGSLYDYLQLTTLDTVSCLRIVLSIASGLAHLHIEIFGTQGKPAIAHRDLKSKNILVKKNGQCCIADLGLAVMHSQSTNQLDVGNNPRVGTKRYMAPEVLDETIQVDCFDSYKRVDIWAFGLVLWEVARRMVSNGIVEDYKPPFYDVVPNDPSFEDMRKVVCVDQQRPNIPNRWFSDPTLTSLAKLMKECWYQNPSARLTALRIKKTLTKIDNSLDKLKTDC

mutant ALK2 (R206H) = target: T2, mutant ALK2 (R206H) (Homo sapiens, UniProt Q04771, R206H); type: cell-based; conditions: read-out: ALK2 (R206H) IC50; NanoBRET, HEK293 cells
T2 sequence (Q04771 21-509 R206H): T1 sequence (Q04771 21-509) with R186H

[3] = Metabolic stability in mouse liver microsomes; type: in vitro ADME
WT ALK1 = WT ALK1 (Homo sapiens, UniProt P37023); experiment: NanoBRET TE intracellular kinase assay; type: cell-based; conditions: read-out: ALK1 IC50, HEK293 cells
293 T-BRE-Luc cells = experiment: BMP-induced luciferase activity in 293 T-BRE-Luc reporter cells; type: cell-based
How it was run: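 293T cells stably carrying a BMP-responsive element–luciferase reporter, about 20,000 per well, attached overnight. Pretreated 30 min with DMSO vehicle or test compound (0.04, 0.2, 1, 5, 25 μM) in phenol-red-free DMEM with 2 mM glutamine and 2% heat-inactivated FBS. Then stimulated 6 h with BMP2 (5 ng/mL), BMP6 (500 ng/mL) or BMP7 (500 ng/mL). BrightGLO luminescence normalized to ligand-only samples; dose-response curves fitted.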

Chain of WT ALK1 (P37023 22-503): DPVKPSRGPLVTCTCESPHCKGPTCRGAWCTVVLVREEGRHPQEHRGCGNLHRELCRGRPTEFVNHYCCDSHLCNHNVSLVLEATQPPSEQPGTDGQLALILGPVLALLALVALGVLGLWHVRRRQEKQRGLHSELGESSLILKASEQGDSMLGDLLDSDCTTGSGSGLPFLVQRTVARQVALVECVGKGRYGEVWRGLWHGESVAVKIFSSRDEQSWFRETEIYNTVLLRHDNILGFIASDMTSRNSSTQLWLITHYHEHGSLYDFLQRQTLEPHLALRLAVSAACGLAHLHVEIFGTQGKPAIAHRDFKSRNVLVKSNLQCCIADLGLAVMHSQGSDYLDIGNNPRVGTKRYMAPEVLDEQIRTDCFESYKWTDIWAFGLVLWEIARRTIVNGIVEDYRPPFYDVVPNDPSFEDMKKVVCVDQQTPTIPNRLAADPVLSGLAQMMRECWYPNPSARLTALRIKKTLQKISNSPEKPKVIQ

| SMILES | HLM t1/2 ([2]; U, extremely unstable) | Solubility (Dynamic solubility assay) | IC50 (WT ALK2) | IC50 (mutant ALK2 (R206H)) | MLM t1/2 ([3]; U, extremely unstable) | IC50 (WT ALK1) | HLM t1/2 [2] | MLM t1/2 [3] | BMP2-induced pSMAD1/5 activation (WT fibroblasts (GM01652)) | BMP2-induced pSMAD1/5 activation [1] | activin A-induced phosphorylation of SMAD1/5 [1] | IC50 (293 T-BRE-Luc cells; read-out: IC50 of BMP2-induced luciferase activity, 5 ng/mL BMP2, 6 h) | IC50 (293 T-BRE-Luc cells; read-out: IC50 of BMP6-induced luciferase activity, 500 ng/mL BMP6, 6 h) | IC50 (293 T-BRE-Luc cells; read-out: IC50 of BMP7-induced luciferase activity, 500 ng/mL BMP7, 6 h) |
| --- | --- | --- | --- | --- | --- | --- | --- | --- | --- | --- | --- | --- | --- | --- |
| c1ccc2c(-c3cnn4cc(-c5ccc(N6CCNCC6)cc5)cnc34)ccnc2c1 [LDN-193189, reference compound] | – | – | – | – | – | – | – | – | effectively suppressed pSMAD1/5 activation | effectively suppressed pSMAD1/5 activation | effectively suppressed pSMAD1/5 activation | – | – | – |
| CNC(=O)[C@H]1C[C@H](n2c(-c3ccc(OC)c(OC)c3)nc3ccc(C(=O)NCCCN4CCN(c5cccc(C)c5C)CC4)cc32)C1 [CDD-2421] | 6.0 min | 44.8 µM (≈ 28.6 µg/mL) | 1240 nM | 2400 nM | 3.7 min | > 30 µM | – | – | – | – | – | – | – | – |
| CNC(=O)[C@H]1C[C@H](n2c(-c3cc(OC)c(OC)c(OC)c3)nc3ccc(C(=O)NCCCN(C)C)cc32)C1 [CDD-2281] | 769 min | 199.6 µM (≈ 105 µg/mL) | > 30000 nM | > 30000 nM | 807 min | > 30 µM | 768 min | 804 min | – | – | – | – | – | – |

More lines, in order of falling IC50 (WT ALK2), values ahead:

| HLM t1/2 ([2]; U, extremely unstable) | Solubility (Dynamic solubility assay) | IC50 (WT ALK2) | IC50 (mutant ALK2 (R206H)) | MLM t1/2 ([3]; U, extremely unstable) | IC50 (WT ALK1) | HLM t1/2 [2] | MLM t1/2 [3] | SMILES | BMP2-induced pSMAD1/5 activation (WT fibroblasts (GM01652)) | BMP2-induced pSMAD1/5 activation [1] | activin A-induced phosphorylation of SMAD1/5 [1] | IC50 (293 T-BRE-Luc cells; read-out: IC50 of BMP2-induced luciferase activity, 5 ng/mL BMP2, 6 h) | IC50 (293 T-BRE-Luc cells; read-out: IC50 of BMP6-induced luciferase activity, 500 ng/mL BMP6, 6 h) | IC50 (293 T-BRE-Luc cells; read-out: IC50 of BMP7-induced luciferase activity, 500 ng/mL BMP7, 6 h) |
| --- | --- | --- | --- | --- | --- | --- | --- | --- | --- | --- | --- | --- | --- | --- |
| 24.4 min | 121.8 µM (≈ 72.9 µg/mL) | 5300 nM | 9250 nM | 7.1 min | > 30 µM | – | – | CNC(=O)[C@H]1C[C@H](n2c(-c3cc(F)cc(OC)c3)nc3ccc(C(=O)NCCCN4CCN(c5ccccc5)CC4)cc32)C1 [CDD-2340] | potently reduced BMP2-induced pSMAD1/5 activation in the WT fibroblasts at 5 and 25 µM | only the highest concentration (25 µM) was sufficient to significantly reduce pSMAD1/5 activation | significantly inhibit the activin A-induced phosphorylation of SMAD1/5 starting at the 1 µM concentration | – | – | – |
| 7.8 min | 63.5 µM (≈ 37.1 µg/mL) | 570 nM | 1230 nM | 6.3 min | > 30 µM | – | – | COc1cc(-c2nc3ccc(C(=O)NCCCN4CCN(c5ccccc5)CC4)cc3n2C2CCC2)cc(OC)c1OC [CDD-2315] | significantly reduced pSMAD1/5 at all the concentrations tested | – | significantly inhibit the activin A-induced phosphorylation of SMAD1/5 starting at the 1 µM concentration | 1490 nM | 1460 nM | 980 nM |
| 17.0 min | 141.5 µM (≈ 82.7 µg/mL) | 390 nM | 460 nM | 2.9 min | 8.55 µM | – | – | COc1cc(-c2nc3ccc(C(=O)NCC4(O)CCN(Cc5ccccc5)CC4)cc3n2C2CCC2)cc(OC)c1OC [CDD-2795] | – | – | – | – | – | – |
